Reference: ChEMBL document CHEMBL1147041, “Modulation of human neural stem cell differentiation in Alzheimer (APP23) transgenic mice by phenserine” (2007)
Calls of active or inactive are those of the source. The calls are words filed in the database; no cut-off is given here.

Key:
[1] = Effect on neuronal differentiation of human neural stem cells transplanted in APP23 transgenic mouse motor cortex region assessed as increase of beta-3 tubulin+/BrdU+ count at 25 mg/kg/day, ip for 14 days; format: functional, Neural stem cell; conditions: route intraperitoneal
How it was run: (§1)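 Mice received daily i.p. drug or saline for 14 days. BrdU-labelled (3 µM, 48 h) fetal human neural stem cells, ≈105 cells, were then injected into the right lateral ventricle with no immunosuppression. Daily injections resumed for 1 week after a 2-day recovery. At 6 weeks, 20 µm coronal sections from paraformaldehyde-perfused brains were double-stained for BrdU plus GFAP or β-III tubulin. Cells were counted bilaterally at ×400 on 4–6 sections per mouse, n = 6–7 per group, and compared by ANOVA.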

[2] = Effect on neuronal differentiation of human neural stem cells transplanted in APP23 transgenic mouse hippocampus CA2 region assessed as increase of beta-3 tubulin+/BrdU+ count at 25 mg/kg/day, ip for 14 days; format: functional, Neural stem cell; conditions: route intraperitoneal; how it was run: as §1
[3] = Effect on neuronal differentiation of human neural stem cells transplanted in wild type mouse hippocampus CA1 region assessed as increase of beta-3 tubulin+/BrdU+ count at 25 mg/kg/day, ip for 14 days; format: functional, Neural stem cell; conditions: route intraperitoneal; how it was run: as §1
[4] = Effect on neuronal differentiation of human neural stem cells transplanted in APP23 transgenic mouse somatosensory region assessed as increase of beta-3 tubulin+/BrdU+ count at 25 mg/kg/day, ip for 14 days; format: functional, Neural stem cell; conditions: route intraperitoneal; how it was run: as §1
Mus musculus [5] = experiment: Decrease in amyloid precursor protein expression in wild type mouse cerebral cortices at 25 mg/kg/day, ip for 14 days by Western blot relative to control; format: functional, organism-based
Mus musculus [6] = experiment: Decrease in amyloid precursor protein expression in APP23 transgenic mouse hippocampus at 25 mg/kg/day, ip for 14 days by Western blot relative to control; format: functional; set-up: scale not given: the % may be the effect or the level left; conditions: route intraperitoneal
[7] = Effect on glial differentiation of human neural stem cells transplanted in APP23 transgenic mouse hippocampus assessed as reduction of GFAP+/BrdU+ count at 25 mg/kg/day, ip for 14 days by fluorescent immunohistochemistry; format: functional, Neural stem cell; set-up: scale not given: the % may be the effect or the level left; conditions: route intraperitoneal; how it was run: as §1
Mus musculus [8] = experiment: Decrease in amyloid precursor protein expression in APP23 transgenic mouse cerebral cortices at 25 mg/kg/day, ip for 14 days by Western blot relative to control; format: functional, organism-based
[9] = Effect on neuronal differentiation of human neural stem cells transplanted in APP23 transgenic mouse hippocampus CA1 region assessed as increase of beta-3 tubulin+/BrdU+ count at 25 mg/kg/day, ip for 14 days; format: functional, Neural stem cell; conditions: route intraperitoneal; how it was run: as §1
Mus musculus [10] = experiment: Decrease in glial fibrillary acidic protein expression in APP23 transgenic mouse hippocampus at 25 mg/kg/day, ip for 14 days by Western blot relative to control; format: functional; set-up: scale not given: the % may be the effect or the level left; conditions: route intraperitoneal

CN1CC[C@]2(C)c3cc(OC(=O)Nc4ccccc4)ccc3N(C)C12 (stereo not given in full)
Activity [1]: 32% | Activity [2]: 32% | Activity [3]: 40% | Activity [4]: 32% | Activity (Mus musculus [5]): Active | Activity (Mus musculus [6]): 38% | Activity [7]: 28% | Activity (Mus musculus [8]): Active | Activity [9]: 32% | Activity (Mus musculus [10]): 36%
